# HNF4A DNA FP: change in binding of human HNF4 alpha to DNA; HNF4a-FITC DNA binding, fluorescence polarization, 1 h; activity change, % at 10 µM; AID 1224865; 360,000 compounds, 0.3% hits; in the data active = activity change above about 30%, passing the limit was not always enough
# Rpn11 block: blocks the human proteasome subunit Rpn11. O00487. human 26S proteasome, Ub4-pepOG fluorescence polarization; 20S core pre-blocked with epoxomicin. 360,000 compounds, 0.59% hits. calls only at 20 µM;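 active = inhibition at 20 µM, scaled to each plate's controls, above about 33%, limit read from the data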
# IDE act: IDE (human) activation, cell-based; P14735; HEK cells, FAbeta-B cleavage, fluorescence polarization; 0% vehicle, 100% cell-free pure enzyme wells; activation, % at 5.96 µM; 340,000 compounds, 0.073% hits; AID 493087;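 active = activation above the mean of all tested compounds plus 3 SD, set per screening campaign, cut at about 17% in these data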
# Target sequence (P14735 whole entry, looked up): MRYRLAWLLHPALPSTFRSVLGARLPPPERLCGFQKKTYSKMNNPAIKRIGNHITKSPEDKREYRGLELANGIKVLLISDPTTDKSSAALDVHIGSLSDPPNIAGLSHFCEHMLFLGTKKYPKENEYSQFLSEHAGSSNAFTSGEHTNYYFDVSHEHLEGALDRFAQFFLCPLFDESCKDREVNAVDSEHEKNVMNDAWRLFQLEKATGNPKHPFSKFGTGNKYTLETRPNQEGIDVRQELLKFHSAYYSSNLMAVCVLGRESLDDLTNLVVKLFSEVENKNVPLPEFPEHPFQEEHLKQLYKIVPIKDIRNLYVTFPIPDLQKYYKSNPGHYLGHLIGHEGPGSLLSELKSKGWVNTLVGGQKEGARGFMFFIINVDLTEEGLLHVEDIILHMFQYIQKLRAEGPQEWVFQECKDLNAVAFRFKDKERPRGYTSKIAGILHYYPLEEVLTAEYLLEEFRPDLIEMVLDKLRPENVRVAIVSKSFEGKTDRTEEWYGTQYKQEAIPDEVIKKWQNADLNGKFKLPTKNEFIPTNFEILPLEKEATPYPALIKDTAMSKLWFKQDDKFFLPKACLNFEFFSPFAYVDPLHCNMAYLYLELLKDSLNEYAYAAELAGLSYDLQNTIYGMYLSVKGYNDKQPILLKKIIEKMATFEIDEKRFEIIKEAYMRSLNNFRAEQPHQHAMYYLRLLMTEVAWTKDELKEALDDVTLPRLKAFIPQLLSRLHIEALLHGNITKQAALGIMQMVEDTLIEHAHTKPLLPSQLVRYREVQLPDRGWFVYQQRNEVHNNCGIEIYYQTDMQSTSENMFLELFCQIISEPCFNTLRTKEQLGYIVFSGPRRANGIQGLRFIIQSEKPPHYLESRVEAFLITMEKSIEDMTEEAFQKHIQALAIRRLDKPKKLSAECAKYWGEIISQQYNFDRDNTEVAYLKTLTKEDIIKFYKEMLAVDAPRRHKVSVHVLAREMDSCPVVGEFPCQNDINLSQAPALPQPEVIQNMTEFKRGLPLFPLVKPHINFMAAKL
# TPT1 inh: C. albicans TPT1 enzyme inhibition; inhibition, % at 5 µM; 300,000 compounds, 0.81% hits; recombinant caTPT1, FP RNA substrate dephosphorylation;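 active = inhibition above the mean of all tested compounds plus 3 SD, set per screening campaign, cut at about 24% in these data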;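 also: plate controls were DMSO alone for no effect and ferristatin control at 100 nM for full effect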
# IDE inh: inhibitors of human insulin-degrading enzyme in cells; P14735; HEK cells, FAbetaB cleavage, fluorescence polarization; inhibition, % at 5.59 µM; 320,000 compounds, 0.41% hits; AID 434962;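 active = percent inhibition above the average of all tested compounds plus 3 SD, set per screening campaign, cut at about 16% in these data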;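 also: IDE supplied by intact live HEK cells; FP after avidin binding of uncleaved biotin substrate so inhibition keeps polarization high; 0% = DMSO wells and 100% = 60 µM reference IDE inhibitor Ii1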
# CSN inh: inhibitors of human CSN-mediated cullin deneddylation; Purified CSN, SCF-Nedd8-OG deneddylation, fluorescence polarization; inhibition, % at 12.5 µM; 360,000 compounds, 0.38% hits;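 active = pattern-corrected inhibition above about 35%, with an unprinted fluorescence ratio check between 0.5 and 1.5, limit read from the data, passing the limit was not always enough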;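 also: 0% = enzyme with substrate and 100% = substrate without enzyme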
#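 assay system = purified human Csn5 enzyme expressed in HEK293T cells | amount = 0.24 nM enzyme | buffer or medium = Tris/NaCl/DTT buffer, pH 7.5 | reagent = 10 nM SCFSkp2-Nedd8OG | compound = one concentration, 12.5 µM, 0.25% DMSO | times = 90 min reaction at room temperature | signal = FP | read-out basis = % inhibition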
# caTPT1 confirm: TPT1 (C. albicans) inhibition, confirmation; shares compounds with TPT1 inh; recombinant caTPT1, fluorescence polarization, RNase T1 coupled; inhibition, % at 5 µM; 2,400 compounds, 74% hits; AID 2149;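 active = inhibition above the primary screen limit, the mean inhibition of all tested compounds plus 3 SD, cut at about 25% in these data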
# RNase T1 counter: RNase T1 inhibition in TPT1 counter-screen; shares compounds with TPT1 inh; RNase T1 cleavage, fluorescence polarization, 1536-well; inhibition, % at 5 µM; 2,400 compounds, 83% hits; AID 2153;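 active = inhibition above the solvent-only control well mean plus 3 SD, limit set per screening run, cut at about 23% in these data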;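 also: plate controls were DMSO wells with enzyme for no effect and wells without RNase T1 for full effect; inhibitors block cleavage so intact labeled substrate keeps polarization high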
# IDE inh confirm: confirmation of human insulin-degrading enzyme inhibitors in cells; inhibition, % at 5.59 µM; 1,200 compounds, 51% hits; shares compounds with IDE inh; HEK cells, FAbetaB cleavage, fluorescence polarization;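 active = mean inhibition across triplicate wells above the cutoff set by the earlier primary insulin-degrading enzyme screen, cut at about 16% in these data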;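 also: 0% = DMSO wells and 100% = 60 µM reference IDE inhibitor Ii1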
# HEK cytotox: kills HEK cells in IDE inhibitor counter-screen | AID 449730 | inhibition, % at 5.59 µM | 1,200 compounds, 28% hits | shares compounds with IDE inh | HEK293 cytotoxicity, ATP luminescence; in the data active = inhibition above about 22%;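 also: 0% = vehicle wells and 100% = reference cytotoxic drug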
# Rpn11 confirm: Rpn11 inhibition confirmation, single concentration. AID 602318. inhibition, % at 20 µM. purified human 26S proteasome, Ub4-pepOG fluorescence polarization; proteasome pretreated with epoxomicin. 1,900 compounds, 29% hits. shares compounds with Rpn11 block
# MMP-2 inh: MMP-2 (human) inhibition counter-screen; shares compounds with Rpn11 block; recombinant MMP-2, FRET peptide cleavage fluorescence; inhibition, % at 20 µM; 1,900 compounds, 4% hits;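 also: human MMP-2 activated beforehand with APMA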
# Thrombin inh: counter-screen for RPN11 inhibitors: inhibition of bovine thrombin; AID 602333; 1,900 compounds, 13% hits; bovine thrombin cleavage of Ub4-pepOG, fluorescence polarization; shares compounds with Rpn11 block; inhibition, % at 20 µM;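 active = mean inhibition at least 40% at 20 µM, or signal 3 deviations below plate average, so some actives read negative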;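 also: plate controls were thrombin with DMSO for no effect and buffer wells lacking thrombin for full effect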
# * = called active by the depositor; i = inactive; . = no result given; + = active, no number. Hits are enriched below; roughly 1.7% of the tested compounds scored in any of these assays. Rule as the data show it, unless noted: active = inhibition above about 40%; inactive = the rest.
SMILES,HNF4A DNA FP,Rpn11 block,IDE act,TPT1 inh,IDE inh,CSN inh,caTPT1 confirm,RNase T1 counter,others
CCN(CC)c1ccc(/C=C/[N+](=O)[O-])cc1,3,+,-74,127*,6,23,118*,117*,Rpn11 confirm=50*;MMP-2 inh=-45;Thrombin inh=53*
Nc1c(C(=O)OC2CCCCC2)c2nc3ccccc3nc2n1CC1CCCO1 (configuration not stated),2,i,1,-1,6,-1,.,.,
CCN(CC)c1ccc(N=Cc2c(O)[nH]c(=O)[nH]c2=O)cc1,6,.,1,14,10,7,.,.,
O=C(N/N=C/c1c(O)n(Cc2ccccc2)c(=O)[nH]c1=O)c1ccccc1O,1,i,5,5,-2,0,.,.,
COc1ccc(Cn2c(N)c(C(=O)NCc3ccco3)c3nc4ccccc4nc32)cc1,12,+,-1,48*,1,7,10,14,Rpn11 confirm=-2;MMP-2 inh=-37;Thrombin inh=-4
Nc1c(C(=O)NCc2ccco2)c2nc3ccccc3nc2n1Cc1ccccc1,7,i,-2,3,4,2,.,.,
CC(C)c1ccc(NC(=O)CCNC(=O)N2C[C@H]3C[C@@H](C2)c2cccc(=O)n2C3)cc1,1,i,1,-1,3,2,.,.,
COc1ccc(-n2c(/C=C/c3ccc(O)c(OC)c3)nc3ccccc3c2=O)cc1,12,.,-43,45*,34*,14,57*,67*,IDE inh confirm=102*;HEK cytotox=26*
COc1ccc(-n2c(O)c(/C=C/C=Nc3ccccc3)c(=O)[nH]c2=O)cc1,177,.,-192,178*,159*,8,196*,177*,IDE inh confirm=51*;HEK cytotox=1
COc1ccc(-n2c(O)c(/C(C)=N/Nc3ccccc3)c(=O)[nH]c2=O)cc1,5,i,-1,-8,5,1,.,.,
Cc1ccccc1NC1=NCC(C)S1 (configuration not stated),2,i,4,1,-3,-4,.,.,
COc1cccc(-n2c(/C=C/c3ccc(O)c(O)c3)nc3ccccc3c2=O)c1,57*,.,-101,55*,160*,32,65*,68*,IDE inh confirm=26*;HEK cytotox=17
CC(=O)c1c(C)n(C2CCCCC2)c2ccc(O)cc12,3,i,-5,-4,4,3,.,.,
CCOc1ccccc1-n1c(O)c(C=Nc2ccc(N(CC)CC)cc2)c(=O)[nH]c1=O,17,+,-1,81*,-9,14,75*,89*,Rpn11 confirm=49*;MMP-2 inh=3;Thrombin inh=38
O=C(N/N=C/c1c(O)n(CCc2ccccc2)c(=O)[nH]c1=O)c1ccccc1O,27,+,1,38*,2,24,43*,56*,Rpn11 confirm=62*;MMP-2 inh=-15;Thrombin inh=36
O=C1/C(=C\c2ccc([N+](=O)[O-])cc2)N2CCC1CC2,1,i,-2,-3,5,0,.,.,
COc1cccc(-n2c(/C=C/c3ccccn3)nc3ccccc3c2=O)c1,-4,i,2,.,.,6,.,.,
